# Measured values: ChEMBL document CHEMBL1157731, “Novel KCNQ2/Q3 agonists as potential therapeutics for epilepsy and neuropathic pain” (J Med Chem, 2010)
# Key:
# [1] = target: Sodium-dependent dopamine transporter (Homo sapiens) (UniProt Q01959); test: Binding affinity to DAT at 10 uM by displacement assay
# Rattus norvegicus [2] = test: Anticonvulsant activity in po dosed Sprague-Dawley rat assessed as inhibition of pentylenetetrazole-induced seizure treated 30 mins before PTZ challenge; format: functional, organism-based
# Outline: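 Male Sprague-Dawley rats received compound po in 0.5% methylcellulose (1 mL/kg) 30 min before PTZ 85 mg/kg sc. Latency to tonic-clonic seizure timed from PTZ injection. No seizure within 15 min scored as protected (latency 15 min). EC50 derived from latency scores.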
# [3] = Displacement of radioligand from NMDA receptor at 10 uM
# [4] = target: T1, 5-hydroxytryptamine receptor 1A (Homo sapiens) (UniProt P08908); test: Displacement of radioligand from 5HT1A receptor at 10 uM by displacement assay
# T1 sequence (whole entry): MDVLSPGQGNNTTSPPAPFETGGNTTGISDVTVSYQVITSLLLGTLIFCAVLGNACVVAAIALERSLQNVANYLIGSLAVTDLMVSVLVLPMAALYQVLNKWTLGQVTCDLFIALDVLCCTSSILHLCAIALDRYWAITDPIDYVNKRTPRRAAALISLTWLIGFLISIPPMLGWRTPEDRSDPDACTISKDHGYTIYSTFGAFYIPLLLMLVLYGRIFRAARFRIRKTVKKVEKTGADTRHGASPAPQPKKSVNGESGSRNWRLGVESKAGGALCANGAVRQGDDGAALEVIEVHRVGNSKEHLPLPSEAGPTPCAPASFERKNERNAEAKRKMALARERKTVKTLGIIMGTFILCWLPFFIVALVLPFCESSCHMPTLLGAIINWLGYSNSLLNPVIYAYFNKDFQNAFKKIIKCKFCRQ
# [5] = Displacement of radioligand from opiate receptor at 10 uM
# [6] = target: D(1A) dopamine receptor (Homo sapiens) (UniProt P21728); test: Displacement of radioligand from dopamine D1 receptor at 10 uM
# Chain of D(1A) dopamine receptor (Homo sapiens) (P21728 whole entry): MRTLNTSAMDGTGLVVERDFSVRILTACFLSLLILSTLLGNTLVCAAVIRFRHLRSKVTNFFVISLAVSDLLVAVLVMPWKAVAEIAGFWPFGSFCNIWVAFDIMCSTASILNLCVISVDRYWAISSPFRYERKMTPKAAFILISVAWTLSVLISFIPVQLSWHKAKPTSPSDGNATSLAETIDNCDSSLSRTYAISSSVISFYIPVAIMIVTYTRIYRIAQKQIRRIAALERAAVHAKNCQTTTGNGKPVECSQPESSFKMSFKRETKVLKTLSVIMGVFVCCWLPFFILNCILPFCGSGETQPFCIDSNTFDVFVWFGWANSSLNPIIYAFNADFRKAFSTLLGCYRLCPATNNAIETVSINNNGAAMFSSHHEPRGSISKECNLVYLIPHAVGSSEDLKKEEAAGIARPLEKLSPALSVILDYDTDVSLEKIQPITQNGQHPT
# [7] = target: Histamine H1 receptor (Homo sapiens) (UniProt P35367); test: Displacement of radioligand from histamine H1 receptor at 10 uM
# Chain of Histamine H1 receptor (Homo sapiens) (P35367 whole entry): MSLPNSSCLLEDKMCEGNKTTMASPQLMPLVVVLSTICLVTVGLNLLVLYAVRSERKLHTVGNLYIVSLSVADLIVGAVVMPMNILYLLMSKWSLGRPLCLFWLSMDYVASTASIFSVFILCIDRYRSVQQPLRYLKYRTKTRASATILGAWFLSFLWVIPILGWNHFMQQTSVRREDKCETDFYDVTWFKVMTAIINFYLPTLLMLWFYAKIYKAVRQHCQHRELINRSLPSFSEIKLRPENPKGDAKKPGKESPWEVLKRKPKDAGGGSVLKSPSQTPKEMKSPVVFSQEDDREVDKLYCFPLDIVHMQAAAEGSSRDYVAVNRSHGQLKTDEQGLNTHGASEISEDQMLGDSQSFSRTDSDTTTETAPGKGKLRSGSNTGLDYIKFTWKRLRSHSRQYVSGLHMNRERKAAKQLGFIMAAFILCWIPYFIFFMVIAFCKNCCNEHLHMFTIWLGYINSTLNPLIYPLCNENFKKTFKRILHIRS
# [8] = target: Sodium-dependent noradrenaline transporter (Homo sapiens) (UniProt P23975); test: Binding affinity to NET at 10 uM by displacement assay
# Chain of Sodium-dependent noradrenaline transporter (Homo sapiens) (P23975 whole entry): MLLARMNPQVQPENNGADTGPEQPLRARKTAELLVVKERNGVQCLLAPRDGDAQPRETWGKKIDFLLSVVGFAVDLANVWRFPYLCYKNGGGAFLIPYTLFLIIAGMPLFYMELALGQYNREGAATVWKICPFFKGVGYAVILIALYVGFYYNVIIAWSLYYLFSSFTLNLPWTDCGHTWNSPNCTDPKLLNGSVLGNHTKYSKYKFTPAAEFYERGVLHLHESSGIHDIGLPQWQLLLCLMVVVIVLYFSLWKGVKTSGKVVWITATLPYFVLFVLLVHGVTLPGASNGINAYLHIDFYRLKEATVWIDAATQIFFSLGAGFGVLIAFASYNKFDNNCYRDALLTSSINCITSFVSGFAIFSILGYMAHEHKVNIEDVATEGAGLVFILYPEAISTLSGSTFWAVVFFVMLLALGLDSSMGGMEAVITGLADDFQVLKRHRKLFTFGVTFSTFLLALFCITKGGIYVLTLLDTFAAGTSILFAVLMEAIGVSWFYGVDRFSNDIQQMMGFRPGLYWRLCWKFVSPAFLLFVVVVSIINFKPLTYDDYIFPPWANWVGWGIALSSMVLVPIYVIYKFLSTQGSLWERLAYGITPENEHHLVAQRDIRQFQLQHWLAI
# [9] = target: T2, Glucocorticoid receptor (Homo sapiens) (UniProt P04150); test: Binding affinity to glucocorticoid receptor at 10 uM by displacement assay
# T2 sequence (whole entry): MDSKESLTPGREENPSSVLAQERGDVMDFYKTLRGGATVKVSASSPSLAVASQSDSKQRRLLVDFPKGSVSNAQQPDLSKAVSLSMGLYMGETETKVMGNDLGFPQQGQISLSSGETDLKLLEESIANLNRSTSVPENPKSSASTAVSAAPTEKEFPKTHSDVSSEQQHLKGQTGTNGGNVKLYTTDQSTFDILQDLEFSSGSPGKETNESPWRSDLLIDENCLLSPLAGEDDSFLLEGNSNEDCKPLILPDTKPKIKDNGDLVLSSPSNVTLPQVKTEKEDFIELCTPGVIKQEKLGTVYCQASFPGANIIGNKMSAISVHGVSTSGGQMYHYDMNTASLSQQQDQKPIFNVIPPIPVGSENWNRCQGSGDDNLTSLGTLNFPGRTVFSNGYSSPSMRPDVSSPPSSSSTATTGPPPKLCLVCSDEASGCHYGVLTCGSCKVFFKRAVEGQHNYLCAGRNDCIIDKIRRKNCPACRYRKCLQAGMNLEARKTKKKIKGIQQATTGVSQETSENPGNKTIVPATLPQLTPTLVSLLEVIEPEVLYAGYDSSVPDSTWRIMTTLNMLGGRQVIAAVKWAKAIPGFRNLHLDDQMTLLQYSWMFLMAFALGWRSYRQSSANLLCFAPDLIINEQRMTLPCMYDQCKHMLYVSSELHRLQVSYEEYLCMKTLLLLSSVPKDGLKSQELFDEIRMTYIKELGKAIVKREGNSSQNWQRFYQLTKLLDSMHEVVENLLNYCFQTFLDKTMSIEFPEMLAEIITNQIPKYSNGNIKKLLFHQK
# Rattus norvegicus [10] = species on record: Rattus norvegicus; test: Displacement of [125I]peptide YY from neuropeptide Y receptor in rat cerebral cortex at 10 uM; format: tissue-based
# [11] = Binding affinity to central-type benzodiazepine receptor at 10 uM by displacement assay
# [12] = target: T3, Endothelin-1 receptor (Homo sapiens) (UniProt P25101); test: Displacement of [125I]endothelin-1 from human recombinant endothelin A receptor expressed in CHO cells; format: cell-based
# T3 sequence (whole entry): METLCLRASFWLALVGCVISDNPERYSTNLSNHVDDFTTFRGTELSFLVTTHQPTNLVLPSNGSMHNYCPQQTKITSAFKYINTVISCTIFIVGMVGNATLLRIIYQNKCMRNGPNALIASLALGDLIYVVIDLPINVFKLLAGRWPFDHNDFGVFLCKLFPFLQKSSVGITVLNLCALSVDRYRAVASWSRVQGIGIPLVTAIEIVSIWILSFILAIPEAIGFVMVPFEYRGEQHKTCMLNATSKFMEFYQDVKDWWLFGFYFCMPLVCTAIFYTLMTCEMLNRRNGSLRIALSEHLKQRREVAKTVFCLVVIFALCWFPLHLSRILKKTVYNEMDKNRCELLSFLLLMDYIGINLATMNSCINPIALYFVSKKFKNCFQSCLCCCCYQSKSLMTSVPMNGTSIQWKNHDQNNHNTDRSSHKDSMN
# [13] = target: 5-hydroxytryptamine receptor 1B (Homo sapiens) (UniProt P28222); test: Displacement of radioligand from 5HT1B receptor at 10 uM by displacement assay
# Chain of 5-hydroxytryptamine receptor 1B (Homo sapiens) (P28222 whole entry): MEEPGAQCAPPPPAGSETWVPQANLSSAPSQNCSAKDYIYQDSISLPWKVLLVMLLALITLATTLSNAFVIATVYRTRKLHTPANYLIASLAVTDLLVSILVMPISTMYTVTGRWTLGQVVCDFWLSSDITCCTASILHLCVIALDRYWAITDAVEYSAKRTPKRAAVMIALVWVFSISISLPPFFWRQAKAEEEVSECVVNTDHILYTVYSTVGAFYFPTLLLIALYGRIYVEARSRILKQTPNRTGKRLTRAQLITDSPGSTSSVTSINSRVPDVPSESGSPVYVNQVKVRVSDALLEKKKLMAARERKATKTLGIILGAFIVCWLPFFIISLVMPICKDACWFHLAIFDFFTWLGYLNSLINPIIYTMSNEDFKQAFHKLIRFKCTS
# [14] = target: Substance-P receptor (Homo sapiens) (UniProt P25103); test: Displacement of [125I]BH-SP from NK1 receptor in human U373MG cells at 10 uM; format: cell-based; conditions: U-373MG ATCC
# Chain of Substance-P receptor (Homo sapiens) (P25103 whole entry): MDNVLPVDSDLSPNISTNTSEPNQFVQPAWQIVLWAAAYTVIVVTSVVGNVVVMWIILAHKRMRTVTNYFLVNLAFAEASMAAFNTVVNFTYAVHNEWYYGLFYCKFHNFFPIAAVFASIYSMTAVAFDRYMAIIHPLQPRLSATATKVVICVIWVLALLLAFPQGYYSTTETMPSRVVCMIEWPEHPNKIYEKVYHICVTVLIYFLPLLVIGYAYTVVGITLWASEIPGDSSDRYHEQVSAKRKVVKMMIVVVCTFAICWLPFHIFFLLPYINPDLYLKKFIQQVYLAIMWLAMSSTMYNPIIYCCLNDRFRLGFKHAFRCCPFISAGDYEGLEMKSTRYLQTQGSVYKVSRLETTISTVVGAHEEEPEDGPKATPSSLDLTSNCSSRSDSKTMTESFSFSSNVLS
# [15] = target: T4, Adenosine receptor A1 (Homo sapiens) (UniProt P30542); test: Displacement of [3H]CCPA from human recombinant adenosine A1 receptor expressed in CHO cells at 10 uM; format: cell-based
# T4 sequence (whole entry): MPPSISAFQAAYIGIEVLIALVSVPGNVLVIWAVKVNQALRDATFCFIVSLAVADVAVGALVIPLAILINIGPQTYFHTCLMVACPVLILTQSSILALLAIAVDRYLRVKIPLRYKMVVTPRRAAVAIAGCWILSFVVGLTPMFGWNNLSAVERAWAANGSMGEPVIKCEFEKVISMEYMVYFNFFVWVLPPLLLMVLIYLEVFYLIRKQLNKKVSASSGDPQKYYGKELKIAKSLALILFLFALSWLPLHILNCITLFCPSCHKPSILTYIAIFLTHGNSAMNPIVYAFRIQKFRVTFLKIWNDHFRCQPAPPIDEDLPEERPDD
# [16] = target: D(2) dopamine receptor (Homo sapiens) (UniProt P14416); test: Displacement of radioligand from dopamine D2 receptor at 10 uM
# Chain of D(2) dopamine receptor (Homo sapiens) (P14416 whole entry): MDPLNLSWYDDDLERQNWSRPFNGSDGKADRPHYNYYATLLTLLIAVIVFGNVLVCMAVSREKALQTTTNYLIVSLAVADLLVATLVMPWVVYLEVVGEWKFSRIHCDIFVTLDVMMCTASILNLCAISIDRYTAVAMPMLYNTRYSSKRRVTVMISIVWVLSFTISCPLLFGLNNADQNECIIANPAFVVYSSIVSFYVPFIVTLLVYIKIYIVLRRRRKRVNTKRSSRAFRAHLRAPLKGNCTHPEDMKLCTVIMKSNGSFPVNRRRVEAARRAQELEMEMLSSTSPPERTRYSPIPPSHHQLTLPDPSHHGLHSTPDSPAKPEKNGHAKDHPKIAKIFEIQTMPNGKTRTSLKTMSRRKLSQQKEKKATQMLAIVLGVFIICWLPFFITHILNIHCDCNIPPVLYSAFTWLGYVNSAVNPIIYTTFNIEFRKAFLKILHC
# Chain of Sodium-dependent dopamine transporter (Homo sapiens) (Q01959 whole entry): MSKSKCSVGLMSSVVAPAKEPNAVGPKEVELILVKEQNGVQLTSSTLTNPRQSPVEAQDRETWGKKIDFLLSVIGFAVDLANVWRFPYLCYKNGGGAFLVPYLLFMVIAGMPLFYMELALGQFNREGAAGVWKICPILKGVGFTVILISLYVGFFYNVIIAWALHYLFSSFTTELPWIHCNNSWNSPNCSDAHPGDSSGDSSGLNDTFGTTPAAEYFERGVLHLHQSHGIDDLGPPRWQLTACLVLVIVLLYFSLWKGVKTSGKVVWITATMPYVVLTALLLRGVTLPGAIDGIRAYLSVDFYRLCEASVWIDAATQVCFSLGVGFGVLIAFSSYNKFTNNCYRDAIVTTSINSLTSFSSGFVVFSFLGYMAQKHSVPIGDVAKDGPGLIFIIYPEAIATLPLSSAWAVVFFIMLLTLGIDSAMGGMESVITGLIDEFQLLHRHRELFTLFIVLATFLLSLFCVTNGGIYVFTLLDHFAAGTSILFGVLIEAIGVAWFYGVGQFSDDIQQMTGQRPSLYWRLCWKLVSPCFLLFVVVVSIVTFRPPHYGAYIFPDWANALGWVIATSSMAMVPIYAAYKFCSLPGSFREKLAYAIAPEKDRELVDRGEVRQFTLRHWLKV
Structure (SMILES),Activity [1] [%],EC50 (Rattus norvegicus [2]) [mg/kg],Activity [3] [%],Activity [4] [%],Activity [5] [%],Activity [6] [%],Activity [7] [%],Activity [8] [%],Activity [9] [%],Activity (Rattus norvegicus [10]) [%],Activity [11] [%],Activity [12] [%],Activity [13] [%],Activity [14] [%],Activity [15] [%],Activity [16] [%]
Cn1/c(=N/NC(=O)CC2CCCC2)sc2cc(OC(F)(F)F)ccc21,21,7.5,0,0,16,0,0,34,14,33,0,0,0,21,0,0
CC(C)OC(=O)N/N=c1\sc2cc(OC(F)(F)F)ccc2n1C,0,2.6,0,18,11,0,0,43,0,0,22,0,0,10,11,0
Cn1/c(=N/NC(=O)CC(C)(C)C)sc2cc(OC(F)(F)F)ccc21,0,3.8,0,0,0,0,22,14,0,0,0,0,0,0,0,0
